An excerpt weighted towards active compounds, which were near 1.2% of everything screened.
Efa HMGR inh: inhibitors of class II HMG-CoA reductase from Enterococcus faecalis; purified E. faecalis HMGR, NADPH absorbance 340 nm kinetic; inhibition, % at 10 µM; hit rate 0.41% among 190,000; AID 1066;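 active means inhibition above a set limit, the median over all tested compounds plus 3 SD, cut at about 9.5% in these data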;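 further: enzyme runs in reverse so mevalonate oxidation gives rising NADPH absorbance; 0% = complete reaction with DMSO and 100% = background rate lacking mevalonate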
Rad51 HR inh: blocks human Rad51 in homologous recombination; inhibition, % at 10 µM; AID 1385; Q06609; hRad51 DNA strand exchange, fluorescence dequenching; hit rate 0.085% among 200,000;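 active means inhibition above 40% at the single screening dose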;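 further: 0% = DMSO control wells and 100% = blanks with heterologous ssDNA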
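material = hRad51 filaments on single-stranded DNA | reagent = Donor/quencher-labelled 47-bp dsDNA substrate | compound = 10 µM final, single point | schedule = strand-exchange reaction 15 min at room temperature | measured by = fluorescein emission 520 nm, excitation 485 nm | read-out basis = % inhibition versus plate control and blank means | benchmarks = plate controls and plate blanks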
S1P4 agonist: agonists of human S1P4 receptor. hit rate 0.35% among 220,000. activation, % at 4.98 µM. S1P4-expressing cell line, agonist reporter assay. O95977; in the data active means activation above about 11%;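 further: 0% = DMSO vehicle and 100% = reference agonist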
S1P3 antagonist: S1P3 (human) receptor antagonism; Q99500; CHO S1P3 NFAT-BLA reporter, FRET fluorescence, antagonist mode; inhibition, % at 4.98 µM; hit rate 0.27% among 170,000;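 active means inhibition above the plate cutoff, the mean inhibition of test wells on that plate plus 3 SD, cut at about 28% in these data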;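 further: cells challenged with S1P at its EC80 of 0.8 µM; blue over green emission ratio from cleaved BLA substrate after 4 h stimulation; 0% = S1P-stimulated wells and 100% = unstimulated DMSO-only wells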
Target sequence (Q99500 whole entry, looked up): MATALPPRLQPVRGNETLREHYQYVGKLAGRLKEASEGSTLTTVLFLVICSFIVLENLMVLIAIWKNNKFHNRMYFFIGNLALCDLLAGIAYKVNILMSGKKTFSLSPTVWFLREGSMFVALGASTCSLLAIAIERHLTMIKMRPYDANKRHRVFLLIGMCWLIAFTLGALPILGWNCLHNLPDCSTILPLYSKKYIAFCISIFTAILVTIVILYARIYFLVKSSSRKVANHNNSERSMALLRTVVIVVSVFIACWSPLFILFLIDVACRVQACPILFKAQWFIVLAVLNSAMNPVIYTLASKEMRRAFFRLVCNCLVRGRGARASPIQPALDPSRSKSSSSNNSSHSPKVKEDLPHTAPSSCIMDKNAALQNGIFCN
S1P4 antagonist: human S1P4 receptor antagonism; O95977; S1P4-expressing cells, antagonist mode, reporter read-out; inhibition, % at 4.98 µM; hit rate 0.26% among 220,000; AID 1510; in the data active means inhibition above about 29%;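 further: 0% = wells stimulated with agonist and 100% = vehicle wells without agonist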
Biofilm kill mix: mixture kills Candida albicans biofilm cells; C. albicans biofilm persisters + clotrimazole, fluorescence viability; primary screen in compound mixtures of four per well; inhibition, % at 7.6 µM; hit rate 0.02% among 120,000; AID 1242;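 active means inhibition above 30.3% in the primary screen of four-compound pools, then above 30% when the compound was retested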;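 further: compounds exposed to preformed 24 h biofilms for 48 h; 0% = untreated biofilm control and 100% = clotrimazole plus chlorhexidine kill blank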
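System: C. albicans CAF4-2 wild-type biofilms; Medium: RPMI/MOPS medium, pH 7.0; Reagent: Clotrimazole, 50 µg/mL; Times: biofilm formation 24 h, compound exposure 48 h, 37 °C; Detection: 2-h Alamar Blue fluorescence, 535/590 nm excitation/emission; Evaluation: percent inhibition of biofilm viability.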
Active calls of the source: *; x = no result shown; ! = not confirmed by another sample.

SMILES	Efa HMGR inh	Rad51 HR inh	S1P4 agonist	S1P3 antagonist	S1P4 antagonist	Biofilm kill mix
COc1ccccc1C1N(c2ccc(Cl)cc2)C(=O)C2CCCN21 (stereo not drawn)	0	-1	-3	-4	6	x
O=C(NCC(c1ccco1)N1CCCCC1)C(c1ccccc1)c1ccccc1 (stereo not drawn)	-1	-5	0	-3	21	18
CC(=O)OCC1(C)CN(c2ccccc2)N(C(C)=O)C1=O (stereo not drawn)	-4	10	-1	-12	8	10
Cc1cc(C=O)c2c(c1)C=CC1(Oc3ccccc3C(=O)N1C)O2 (stereo not drawn)	19*	x	2	x	-12	11
Cc1ccc(Cn2ncc3c(N4CCN(CCc5ccccc5)CC4)ncnc32)cc1	x	6	0	7	3	19
Cc1ccccc1-n1c(-c2cccnc2)n[nH]c1=S	-1	-3	2	-33	-7	x
CCOc1ccccc1NC(=O)CN(c1ccc(C)cc1)S(=O)(=O)c1c(C)n[nH]c1C	-5	-6	-1	25	1	x
O=C(COC(=O)CCSc1ccc(Cl)cc1)NCc1ccccc1Cl	-5	15	0	-2	3	17
CCCCC(=O)Nc1ccc2c(c1)nc(CCN1CCN(C)CC1)n2C	x	16	1	-1	-14	11
CCCCN(C(=O)c1ccc(S(=O)(=O)N(C)C)cc1)c1nc2ccccc2s1	-8	-1	-3	18	-3	14
O=C(COC(=O)c1ccco1)NCc1cccs1	4	-3	-1	-8	-15	x
O=C(Nc1cccnc1)c1ccc(C(=O)Nc2cccnc2)cc1	1	-6	0	-14	6	14
O=C(Nc1ccc2c(c1)C(=O)N(CC1CCCO1)C2=O)c1ccccc1Br (stereo not drawn)	12*	4	1	x	3	x
Cc1cc(C)c(S(C)(=O)=O)c(Oc2ccc(F)cc2)n1	10*	x	-1	x	3	x
O=C(Cc1csc(-c2ccccc2)n1)NCc1cccs1	11*	-4	1	-9	-5	19
C/C(=N/NC(=O)CN1CCN(S(=O)(=O)c2ccc(C)cc2)CC1)c1cccc(O)c1	x	x	1	8	0	21
CCOC(=O)C(C)(C)N(Cc1ccc(Cl)cc1)S(=O)(=O)c1ccc(Cl)c([N+](=O)[O-])c1	-1	x	-1	1	2	9
CCOC(=O)/C(C#N)=C/c1cn(CCC(=O)O)nc1-c1ccc(F)cc1	-3	x	0	4	-3	18
CCC(C)NC(=O)CS(=O)(=O)Cc1nc(-c2cccc(OC)c2)oc1C (stereo not drawn)	0	-1	1	85*	-8	x
Cc1ccc(S(=O)(=O)n2[nH]c(=O)cc2NC(=O)c2cccs2)cc1	11*	-1	0	-12	5	7
CCc1ccc(C(=O)Cn2ncc(Cl)c(Cl)c2=O)cc1	-1	2	0	x	12	x
CCOC(=O)c1sc(N/N=C/c2ccccc2)nc1C	9.9*	-10	1	-13	-19	10
Cc1ccc(OCCN2CCN(c3ncnc4sc(C)c(C)c34)CC2)cc1	-1	-5	-4	x	-17	x
COc1ccc(Nc2nc(Cl)nc(NCCO)n2)cc1	3	-9	0	-4	-17	20
CN(C)c1ccc2c3c(ccc(N(C)C)c13)COC2	15*	x	-1	8	-13	14
SMILES	Efa HMGR inh	Rad51 HR inh	S1P4 agonist	S1P3 antagonist	S1P4 antagonist	Biofilm kill mix
CCOc1ccc2ccccc2c1CNCCN1CCOCC1	10*	-9	0	-6	12	x
COc1ccc(NC(=S)N(CCN2CCOCC2)Cc2ccccc2F)cc1	12*	-2	1	4	-16	24
COc1ccc2c(c1)C(C)=CC(C)(C)N2C(=O)C(C)N1C(=O)c2ccccc2C1=O (stereo not drawn)	-3	-1	0	-19	-24	x
CC(=O)NCCn1c(SCc2ccc(C)cc2)nc2ccccc2c1=O	-4	-8	1	x	-23	x
NC(=O)c1sc2nccc(Nc3ccccc3)c2c1N	-8	1	0	72*	-6	x
Cc1ccc(/C=N/NC(=O)C2(O)c3ccccc3-c3ccccc32)o1	-4	-45	1	-14	-19	-16
CCOc1cc(C2C3=C(CCCC3=O)Nc3ccc4ncccc4c32)ccc1O (stereo not drawn)	12*	24	1	-6	-2	11
COc1ccc(-c2nnc(CSc3nnc(-c4ccncc4)n3C3CCCCC3)o2)cc1OC	-4	-5	0	16	-20	x
CCOC(=O)c1cn(-c2ccc(F)c(F)c2)c2c(F)c(F)c(F)c(F)c2c1=O	-6	x	2	x	-3	x
O/N=C1\CC/C(=N\O)c2nn(-c3ccc(Cl)cc3Cl)nc21	8	1	3	22	-12	x
COC(=O)[C@H](Cc1ccccc1)NC(=O)O[C@@H]1C(=O)c2cc(Br)ccc2O[C@H]1c1cccc(OC)c1	11*	x	1	3	12	9
O=C(NC1=NCCS1)c1cccc(N2C(=O)c3ccccc3C2=O)c1	-1	41*	-1	-14	-20	18
CCc1ccc(S(=O)(=O)Nc2cc(SCC(=O)O)c(O)c3ccccc23)cc1	10*	-2	0	-9	4	7
CCS(=O)(=O)N1CCC(C(=O)NCCN2CCOCC2)CC1	-1	x	1	-26	6	8
CCN1C(=O)/C(=C\C(=O)c2cccs2)c2cc(Br)ccc21	-2	18	0	8	6	17
CC(C)(C)NC(=O)NC(=O)COC(=O)CCC1CCCC1	x	46*	0	2	0	4
CC(=O)Nc1cccc(-c2nc3ccccc3c(=O)o2)c1	-3	5	0	84*	-16	x
Nc1cccc(Oc2ccc([N+](=O)[O-])cc2)c1	10*	4	0	-9	-6	13
O=C(CSC(=S)N1CCSCC1)c1ccc(Cl)cc1	2	13	1	16	-18	12
O=c1c2ccccc2sn1-c1ccccc1	-3	-3	1	x	9	x
COC(=O)Cc1cc(=O)n2[nH]cnc2n1	30*	-7	1	x	-10	x
Cc1ccc(OCC(=O)NC(=S)Nc2ccc3c4c(cccc24)CC3)cc1	0	x	0	3	2	-1
COC(=O)c1c(N2C(=O)[C@H]3[C@@H](C2=O)[C@]2(C(=O)Nc4c2ccc(C)c4C)N2CCC[C@@H]32)sc(C)c1C	-3	41*	-1	2	10	18
Cc1nn(C)cc1C(=O)Nc1cc(Oc2ccc(Cl)cc2)cc([N+](=O)[O-])c1	-2	1	0	x	-27	x
CC1(C)CC(=O)C=C(NNC(=O)c2ccccc2O)C1	-3	96*	1	x	-3	x
SMILES	Efa HMGR inh	Rad51 HR inh	S1P4 agonist	S1P3 antagonist	S1P4 antagonist	Biofilm kill mix
CNC(=S)NCCc1ccccc1	x	13	0	9	-15	17
Cc1ccccc1OCc1n(CC(=O)OC2CC(C)CCC2C(C)C)c2ccccc2[n+]1C (stereo not drawn)	-4	17	1	-10	14	34*!
COc1ccc(-c2nc(CN3CCCCC3c3cccnc3)c(C)o2)c(F)c1 (stereo not drawn)	16*	-2	1	-1	2	20
CCC(=O)Nc1nnc(C)s1	0	-11	-3	x	-6	12
NC(=O)C1Cc2ccccc2CN1S(=O)(=O)c1cccs1 (stereo not drawn)	9.7*	-20	2	-21	-11	7
O=C(Nc1ccccc1)c1ccccc1CCc1ccccc1	-2	-7	1	x	4	x
